The results in this text go back to ChEMBL document CHEMBL1153886, “Synthesis, analgesic and anti-inflammatory activities of novel 3-(4-acetamido-benzyl)-5-substituted-1,2,4-oxadiazoles” (2009).

Format in all cases: functional
For assay [1], the system named is Mus musculus. Put plainly: Antiinflammatory activity against carrageenan-induced paw edema in C57BL/6 mouse assessed as increase in paw volume at 100 mg/kg, po administered 1 hr before carrageenan challenge measured 4 hrs after carrageenan challenge relative to control. The method, boiled down: (§1)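 Male C57BL/6 mice dosed orally at 100 mg/kg as a suspension in 5% carboxymethylcellulose 1 h before challenge. 0.05 ml of 1% w/v carrageenan in 0.9% sterile saline injected subcutaneously into right hind paw plantar region under light anaesthesia. Paw volume by digital plethysmometry immediately and 4 h later. Percent inhibition ± SEM vs vehicle group; diclofenac sodium 100 mg/kg p.o. as standard.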

The subject of assay [2] is Mus musculus. Put plainly: Antiinflammatory activity against carrageenan-induced paw edema in C57BL/6 mouse assessed as inhibition of paw edema at 100 mg/kg, po administered 1 hr before carrageenan challenge measured 4 hrs after carrageenan challenge relative to control. The method, boiled down: as §1
Assay [3] concerns Mus musculus. As to the kind of experiment: Analgesic activity in C57BL/6 mouse assessed as decrease in acetic acid-induced writhing at 100 mg/kg, po administered 1 hr before acetic acid challenge measured during 30 mins of acetic acid challenge relative to control. The arrangement: scale not given: the % may be the effect or the level left. The method, boiled down: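 Male C57BL/6 mice given 100 mg/kg orally (suspension in 5% carboxymethylcellulose) 1 h before i.p. injection of 0.25 ml 0.6% v/v acetic acid. Writhes counted over 30 min after injection. Percent inhibition calculated against mean writhing count of the control group; diclofenac sodium 100 mg/kg p.o. as standard.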

Regarding `CC(=O)Nc1ccc(Cc2noc(CCC(=O)O)n2)cc1`, the Activity in assay [1] was found to be 18%; in assay [3], 46.43%. Moreover, the inhibition in vivo at 100 mg/kg in assay [2] is 75.3%.
The corresponding values for `CC(=O)Nc1ccc(Cc2noc(CCC(=O)Nc3ccc(F)cc3F)n2)cc1` are 34%, -0.6% and 52%.
The corresponding values for `COc1ccc(NC(=O)CCc2nc(Cc3ccc(NC(C)=O)cc3)no2)cc1` are 37%, 67.26% and 49.3%.
For `CC(=O)Nc1ccc(Cc2noc(CCC(=O)Nc3ccccc3F)n2)cc1`, in that order: 24%, -23.21% and 67.1%.
For the molecule `CC(=O)Nc1ccc(Cc2noc(CCC(=O)Nc3ccccc3)n2)cc1`, the results for the Activity in assay [1] and in assay [3] were 48% and -13.1%, respectively. Also, the inhibition in vivo at 100 mg/kg in assay [2] is 34.2%.
The corresponding values for `COc1cccc(NC(=O)CCc2nc(Cc3ccc(NC(C)=O)cc3)no2)c1` are 47%, -7.14% and 35.6%.
The corresponding values for `C#Cc1cccc(NC(=O)CCc2nc(Cc3ccc(NC(C)=O)cc3)no2)c1` are 11%, 61.31% and 84.9%.
The corresponding values for `CC(=O)Nc1ccc(Cc2noc(CCC(=O)Nc3cccnc3)n2)cc1` are 9%, 80.95% and 87.7%.
As to `COc1ccccc1NC(=O)CCc1nc(Cc2ccc(NC(C)=O)cc2)no1`, the Activity in assay [1] is on record as 9%; in assay [3], 73.81%. Further, the inhibition in vivo at 100 mg/kg in assay [2] came out at 87.7%.
As to `CC(=O)Nc1ccc(Cc2noc(CCC(=O)NCc3ccccc3)n2)cc1`, the Activity in assay [1] is listed as 17%; in assay [3], -0.6%. For the same molecule, the inhibition in vivo at 100 mg/kg in assay [2] was determined as 76.7%.
The corresponding values for `COc1ccc(NC(=O)CCc2nc(Cc3ccc(NC(C)=O)cc3)no2)cc1F` are 29%, 36.9% and 60.3%.
For `CC(=O)Nc1ccc(Cc2noc(CCC(=O)Nc3cccc(C)c3)n2)cc1`, in that order: 61%, 67.26% and 16.4%.
The corresponding values for `CC(=O)Nc1ccc(Cc2noc(CCC(=O)Nc3ccc(F)cc3)n2)cc1` are 26%, 67.86% and 64.4%.
For `CC(=O)Nc1ccc(Cc2noc(CCC(=O)Nc3ccc(C(F)(F)F)cc3)n2)cc1`, the Activity in assay [1] is recorded as 46%; in assay [3], 31.55%. Further, the inhibition in vivo at 100 mg/kg in assay [2] worked out at 37%.
The corresponding values for `COc1ccc(NC(=O)CCc2nc(Cc3ccc(NC(C)=O)cc3)no2)cc1OC` are 3%, 80.36% and 95.9%.
For `O=C([O-])Cc1ccccc1Nc1c(Cl)cccc1Cl.[Na+]` [DICLOFENAC SODIUM], in that order: 36%, 77.38% and 50.7%.
